Assay results from PubChem BioAssay.
The source made the active and inactive calls. Cut-off read from the data, not from the text of the source, unless noted: active = inhibition above about 30%; inactive = the rest.

What was measured:
[1] = Her2 expression decrease, cell viability multiplex – SKBR3 breast tumor cells, AlphaScreen, ATP viability, primary screen (AID 461;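 active = Her2 level under about 52% in both replicate screens, with viability over 70% of control, limit read from the data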;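 for Her2 level: lower value means less Her2 protein in the cells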;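 for viability: percent of carrier control wells set as 100% viability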); conditions: SKBR3 Her2 protein level, 18-24 h, measured here: SKBR3 viability, ATP luminescence, at 10 µM
[2] = target: Receptor tyrosine-protein kinase erbB-2 (Homo sapiens) (UniProt P04626); assay: as above; conditions: 18-24 h, at 10 µM, stronger effect = lower value
Chain of Receptor tyrosine-protein kinase erbB-2 (Homo sapiens) (P04626 whole entry, looked up): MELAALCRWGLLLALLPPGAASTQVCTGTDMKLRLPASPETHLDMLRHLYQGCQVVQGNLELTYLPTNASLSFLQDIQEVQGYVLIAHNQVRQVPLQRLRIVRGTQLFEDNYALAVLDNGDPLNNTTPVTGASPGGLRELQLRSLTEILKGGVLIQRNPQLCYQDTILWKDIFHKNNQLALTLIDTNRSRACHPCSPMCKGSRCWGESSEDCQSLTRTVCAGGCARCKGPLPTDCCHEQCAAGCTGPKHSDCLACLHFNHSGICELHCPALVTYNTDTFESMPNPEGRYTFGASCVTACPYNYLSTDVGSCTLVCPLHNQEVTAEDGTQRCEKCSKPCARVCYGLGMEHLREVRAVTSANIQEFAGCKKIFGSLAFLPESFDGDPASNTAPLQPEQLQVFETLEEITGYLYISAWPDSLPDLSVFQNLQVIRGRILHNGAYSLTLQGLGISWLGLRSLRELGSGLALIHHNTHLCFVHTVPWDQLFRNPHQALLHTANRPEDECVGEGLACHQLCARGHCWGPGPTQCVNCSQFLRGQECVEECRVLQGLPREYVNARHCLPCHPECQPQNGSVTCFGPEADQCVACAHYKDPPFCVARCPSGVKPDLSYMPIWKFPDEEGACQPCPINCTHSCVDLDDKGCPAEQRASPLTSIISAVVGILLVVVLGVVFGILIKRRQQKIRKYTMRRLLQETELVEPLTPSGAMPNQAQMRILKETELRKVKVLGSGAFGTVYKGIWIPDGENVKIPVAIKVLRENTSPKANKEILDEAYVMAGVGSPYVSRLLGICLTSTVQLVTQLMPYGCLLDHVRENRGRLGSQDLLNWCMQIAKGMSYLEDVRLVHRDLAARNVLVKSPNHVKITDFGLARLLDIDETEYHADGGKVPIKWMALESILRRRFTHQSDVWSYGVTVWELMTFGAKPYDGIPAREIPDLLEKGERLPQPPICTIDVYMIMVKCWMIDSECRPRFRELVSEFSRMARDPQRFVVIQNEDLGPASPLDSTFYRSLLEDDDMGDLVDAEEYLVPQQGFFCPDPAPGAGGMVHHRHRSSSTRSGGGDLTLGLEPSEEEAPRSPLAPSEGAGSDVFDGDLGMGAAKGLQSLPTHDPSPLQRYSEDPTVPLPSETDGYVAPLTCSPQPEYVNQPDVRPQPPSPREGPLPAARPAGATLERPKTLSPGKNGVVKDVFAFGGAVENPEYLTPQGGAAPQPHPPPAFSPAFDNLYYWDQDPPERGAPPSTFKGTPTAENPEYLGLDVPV

[3] = reduced viability of SK-BR-3 breast cancer cells – cell-based, 24 h, human, pilot screen (AID 572;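 active = viability at or below 10% of carrier control in both of two separate runs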;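 note: compound exposure lasted between 18 and 24 h rather than exactly 24 h; 100% = carrier-treated control wells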); conditions: SK-BR-3 viability, CellTiter-Glo luminescence, at 10 µM, stronger effect = lower value
[4] = HUVEC growth inhibition – cell-based, human, primary screen (AID 575;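 active = viability at or below 30% in both replicate assays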;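 note: 100% = median of untreated cell wells with 0.1% DMSO on each plate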); conditions: HUVEC proliferation, CellTiter-Glo luminescence, 72 h; at 10 µM; stronger effect = lower value
How it was run: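 Test system: primary human umbilical vein endothelial cells; medium: endothelial basal medium with 2% FBS plus growth supplements; dosing: 10 µM compound only; times: 72 h treatment at 37 °C; signal: CTG luminescence; read-out: % viability relative to median vehicle-well signal on each plate; control set: vehicle and MePR control wells; plate: 384-well, collagen-coated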

[5] = H69AR cell proliferation blockers – human, duplicate replicates, primary screen (AID 580;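 active = viability at or under a set limit in both replicates, limit being median viability minus 3 SD, cut at about 48% in these data, passing the limit was not always enough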;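 note: 100% = mean luminescence of untreated wells and 0% = no signal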); conditions: H69AR lung tumor cells viability, ATP luminescence, 72 h; at 10 µM; stronger effect = lower value
[6] = MRP1 drug-resistance reversers in H69AR cells – cell-based, doxorubicin co-treatment, pilot screen (AID 601;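 active = viability loss from added drug above about 55%, and viability with drug at most 40%, in both replicates, limit read from the data, passing the limit was not always enough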); conditions: CellTiter-Glo, 72 h, at 10 µM; for differential viability (reversal): stronger effect = higher value
[7] = yeast transport mutant growth inhibition pilot in 384-well plates, post-Golgi transport modulator project (AID 636; in the data active = inhibition above about 31%); conditions: absorbance 615 nm, about 18 h, stronger effect = higher value
[8] = growth suppression of yeast trafficking mutant, preliminary HTS, modulators of trafficking downstream of Golgi apparatus project, 1536-format plate, OD 615 nm (AID 637); conditions: yeast transport mutant growth, absorbance 615 nm, 18 h; stronger effect = higher value
[9] = H69AR cells + 2 uM doxorubicin, measured here: viability with 2 uM doxorubicin, stronger effect = lower value
[10] = H69AR cells, compound alone cytotoxicity

| SMILES | viability [1] | Her2 level [2] | viability [3] | viability [4] | viability [5] | differential viability (reversal) ([6]; H69AR cells + 2 uM doxorubicin) | viability [6, 9] | viability [6, 10] | inhibition [7] | inhibition [8] |
| --- | --- | --- | --- | --- | --- | --- | --- | --- | --- | --- |
| COc1cccc(-c2cc(C(=O)N3CCc4ccccc4C3)no2)c1 | 99.5% | 104% (inactive) | 99.5% (inactive) | 67.7% (inactive) | 96.8% (inactive) | -5.97% (inactive) | 103% | 96.8% | -8.51% (inactive) | -4.59% (inactive) |
| O=C(CSc1nnc(COc2ccc(Cl)cc2)o1)N1CCN(c2ccccc2)CC1 | 100% | 83% (inactive) | 100% (inactive) | 57% (inactive) | 90.2% (inactive) | -2.18% (inactive) | 92.4% | 90.2% | -3.2% (inactive) | 3.11% (inactive) |
| COc1ccc2c(-c3cccnc3)cc(=O)[nH]c2c1 | 116% | 93.5% (inactive) | 116% (inactive) | 87.2% (inactive) | 96% (inactive) | 8.77% (inactive) | 87.2% | 96% | -6.4% (inactive) | 4.43% (inactive) |
| O=c1[nH]c(NCc2ccco2)nnc1Cc1ccccc1Cl | 96.5% | 84% (inactive) | 96.5% (inactive) | 41.2% (inactive) | 13.3% (active) | -44.5% (inactive) | 57.8% | 13.3% | -7.67% (inactive) | 4.92% (inactive) |
| CCn1c(C)cc(=S)c2ccccc21 | 114% | 99.5% (inactive) | 114% (inactive) | 98.6% (inactive) | 91.2% (inactive) | 3.92% (inactive) | 87.3% | 91.2% | 1.22% (inactive) | -3.65% (inactive) |
| CCOC(=O)CC12CN3CN(C1)CC(CC(=O)OCC)(C3)C2=O | 94% | 86% (inactive) | 94% (inactive) | 89.1% (inactive) | 98.3% (inactive) | 3.54% (inactive) | 94.7% | 98.3% | -5.95% (inactive) | 0.49% (inactive) |
| COc1cccc(-c2nc(CSCC(=O)N3CCc4ccccc43)c(C)o2)c1 | 82.5% | 162% (inactive) | 82.5% (inactive) | 82.1% (inactive) | 87.1% (inactive) | -10.1% (inactive) | 97.1% | 87.1% | 2.63% (inactive) | -8.67% (inactive) |
| CC(C)[C@H](NC(=O)[C@@H]1CSCN1C(=O)OC(C)(C)C)C(=O)NCC1CCC(C(=O)O)CC1 (stereo not given in full) | 105% | 104% (inactive) | 105% (inactive) | 113% (inactive) | 102% (inactive) | 2.67% (inactive) | 99.3% | 102% | -3.33% (inactive) | -3.23% (inactive) |
| Fc1ccc(-n2c(Cc3ccccc3)nnc2SCc2nc(-c3cccs3)no2)cc1 | 99.5% | 92.5% (inactive) | 99.5% (inactive) | 73.1% (inactive) | 94.1% (inactive) | 17.9% (inactive) | 76.2% | 94.1% | -3.73% (inactive) | -0.98% (inactive) |
| COc1ccc(OC)c(C(=O)CSc2nnc(-c3ccc(OC)c(OC)c3)o2)c1 | 104% | 104% (inactive) | 104% (inactive) | 75.9% (inactive) | 74.5% (inactive) | 0.865% (inactive) | 73.7% | 74.5% | -5.32% (inactive) | -8.85% (inactive) |
| O=C(c1cccs1)N1CCN=C1SCc1ccccc1 | 120% | 74.5% (inactive) | 120% (inactive) | 60.8% (inactive) | 90.4% (inactive) | 6.13% (inactive) | 84.2% | 90.4% | 3.51% (inactive) | -0.66% (inactive) |
| Cc1cc(C)n2nc(SCc3cc(=O)n4ccccc4n3)nc2n1 | 100% | 72.5% (inactive) | 100% (inactive) | 107% (inactive) | 101% (inactive) | 5.5% (inactive) | 95.3% | 101% | -4.47% (inactive) | -1% (inactive) |
| COc1cc(C(=O)N2CCN(C(=O)CC(C)C)CC2)cc(OC)c1OC | 93.5% | 106% (inactive) | 93.5% (inactive) | 101% (inactive) | 91.3% (inactive) | -6.59% (inactive) | 97.9% | 91.3% | 2.63% (inactive) | 13.2% (inactive) |
| O=c1cc(-c2ccccc2)[nH]c2nc3ccccc3n12 | 90.5% | 60.5% (inactive) | 90.5% (inactive) | 35.5% (inactive) | 9.48% (active) | -49.3% (inactive) | 58.8% | 9.48% | -2.76% (inactive) | -2.73% (inactive) |
| CCCCN(C)CCCNC(=O)CC1Oc2ccccc2NC1=O (stereo not given) | 86.5% | 91.5% (inactive) | 86.5% (inactive) | 104% (inactive) | 93.4% (inactive) | -7.03% (inactive) | 100% | 93.4% | -4.53% (inactive) | 2.95% (inactive) |
| COc1cc(OC)cc(C(=O)N2CCN(C(=O)c3ccc(OC)c(OC)c3)CC2)c1 | 100% | 104% (inactive) | 100% (inactive) | 86.1% (inactive) | 92.4% (inactive) | -11.1% (inactive) | 103% | 92.4% | -1.84% (inactive) | -6.45% (inactive) |

| SMILES | viability [1] | Her2 level [2] | viability [3] | viability [4] | viability [5] | differential viability (reversal) ([6]; H69AR cells + 2 uM doxorubicin) | viability [6, 9] | viability [6, 10] | inhibition [7] | inhibition [8] |
| --- | --- | --- | --- | --- | --- | --- | --- | --- | --- | --- |
| COc1ccc(C(=O)Nc2cccc(C)c2)cc1S(=O)(=O)N1CCOCC1 | 100% | 83% (inactive) | 100% (inactive) | 108% (inactive) | 93.2% (inactive) | 7.64% (inactive) | 85.5% | 93.2% | -5% (inactive) | -5.71% (inactive) |
| CCOC(=O)c1cc(C)sc1N1C(=O)C2C3C=CC(C3)C2C1=O (stereo not given) | 132% | 94.5% (inactive) | 132% (inactive) | 109% (inactive) | 98.7% (inactive) | 5.84% (inactive) | 92.8% | 98.7% | -7.67% (inactive) | -0.95% (inactive) |
| COc1ccc(C(=O)NCc2nnc(SCC(=O)Nc3cc(C)cc(C)c3)o2)cc1OC | 89.5% | 102% (inactive) | 89.5% (inactive) | 99.6% (inactive) | 89.3% (inactive) | 7.32% (inactive) | 82% | 89.3% | 0.13% (inactive) | 1.33% (inactive) |
| CCC(=NC(C)c1ccccc1)c1c(O)n(C)c(=O)n(C)c1=O (stereo not given) | 94% | 88% (inactive) | 94% (inactive) | 72.8% (inactive) | 90.7% (inactive) | -14.2% (inactive) | 105% | 90.7% | -2.89% (inactive) | 6.39% (inactive) |
| COCC(=O)N(c1ccc(C(C)C)cc1)C1C=CS(=O)(=O)C1 (stereo not given) | 93.5% | 80% (inactive) | 93.5% (inactive) | 78.9% (inactive) | 89.6% (inactive) | 0.84% (inactive) | 88.8% | 89.6% | -3.08% (inactive) | 0.83% (inactive) |
| COC(=O)c1sc(S(=O)(=O)NCc2cccs2)c(C(=O)OC)c1C | 84% | 93% (inactive) | 84% (inactive) | 85.8% (inactive) | 92.3% (inactive) | 7.38% (inactive) | 84.9% | 92.3% | -8.24% (inactive) | 4.26% (inactive) |
| O=C(Cn1cnc2c(nnn2Cc2ccccc2)c1=O)c1ccc(Cl)cc1 | 93.5% | 110% (inactive) | 93.5% (inactive) | 84.5% (inactive) | 97.1% (inactive) | 8.5% (inactive) | 88.6% | 97.1% | -3.46% (inactive) | -0.17% (inactive) |
| O=C(Nc1ccc(CN2CCOCC2)cc1)c1cc2ccccc2oc1=O | 99.5% | 88% (inactive) | 99.5% (inactive) | 92.2% (inactive) | 82.6% (inactive) | 2.02% (inactive) | 80.6% | 82.6% | -2.37% (inactive) | 3.39% (inactive) |
| COC(=O)C1=C(C)NC(=O)C1(NC(=O)CN1CCCC1=O)C(F)(F)F (stereo not given) | 116% | 91% (inactive) | 116% (inactive) | 105% (inactive) | 101% (inactive) | 3.15% (inactive) | 98.3% | 101% | -4.34% (inactive) | -6.03% (inactive) |
| N/C(=N/O)c1nc(N2CCCC2)nc(N(c2ccccc2)c2ccccc2)n1 | 108% | 93.5% (inactive) | 108% (inactive) | 75.9% (inactive) | 65.2% (inactive) | 5.79% (inactive) | 59.4% | 65.2% | -6.62% (inactive) | 3.17% (inactive) |
| O=c1c(-c2ccc(Br)cc2)coc2c(CN3CCOCC3)c(O)ccc12 | 85.5% | 80.5% (inactive) | 85.5% (inactive) | 101% (inactive) | 92.2% (inactive) | -4.24% (inactive) | 96.5% | 92.2% | -3.33% (inactive) | -2.22% (inactive) |
| Nc1nc(CSCc2ccccc2)nc(N2CCOCC2)n1 | 99.5% | 93.5% (inactive) | 99.5% (inactive) | 109% (inactive) | 95% (inactive) | 5.8% (inactive) | 89.2% | 95% | -5.27% (inactive) | -8.67% (inactive) |
| COc1ccc(OC)c(NC(=O)CSc2ncccc2C(=O)O)c1 | 104% | 98% (inactive) | 104% (inactive) | 100% (inactive) | 104% (inactive) | 7.42% (inactive) | 96.4% | 104% | -3.29% (inactive) | -3.45% (inactive) |
| O=C(Nc1ccc2nc(-c3cccs3)[nH]c2c1)c1ccco1 | 108% | 98.5% (inactive) | 108% (inactive) | 94.2% (inactive) | 75.2% (inactive) | 1.25% (inactive) | 74% | 75.2% | 0.13% (inactive) | 2.95% (inactive) |
| CCOC(=O)C1CCN(C(=O)C2CCN(S(=O)(=O)c3cc(Cl)ccc3Cl)CC2)CC1 | 92% | 91% (inactive) | 92% (inactive) | 115% (inactive) | 89.4% (inactive) | 20.7% (inactive) | 68.7% | 89.4% | -5.07% (inactive) | 0.48% (inactive) |
